# Reference: ChEMBL document CHEMBL3351712, “Synthesis and antiviral evaluation of 2-amino-6-carbamoylpurine dioxolane nucleoside derivatives and their phosphoramidates prodrugs” (Bioorg Med Chem, 2014)
# pEC50: −log10 of the molar value.
# Tests used:
# [1] = system: Human immunodeficiency virus 1; assay: Antiviral activity against HIV1; type: functional, organism-based
# Method in brief: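 Antiviral assay run in primary human lymphocytes.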
# Hepatitis B virus = assay: Antiviral activity against Hepatitis B virus; type: functional, organism-based
# Method in brief: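 Anti-HBV activity measured in HepG2 cells.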
# PBMC = assay: (§1) Cytotoxicity against human PBMC; type: cell-based; details: pbmc
# CCRF-CEM = assay: Cytotoxicity against human CEM cell; type: functional
# Vero = assay: (§2) Cytotoxicity against african green monkey Vero cells; type: cell-based; details: chlorocebus sabaeus, vero
# HepG2 = assay: Cytotoxicity against human HepG2 cells; type: functional
# [2] = as §1; type: cell-based; details: PBMC (peripheral blood mononuclear cells)
# [3] = as §2; type: cell-based; details: chlorocebus sabaeus, Vero cells
structure (smiles),measurement,setting,value
Nc1nc(N)c2ncn([C@H]3CO[C@@H](CO)O3)c2n1 [AMDOXOVIR],pEC50,[1],6.35
same,EC90,[1],7.6 µM
same,pEC50,Hepatitis B virus,4.92
same,EC90,Hepatitis B virus,> 100 µM
same,CC50,PBMC,> 100 µM
same,CC50,CCRF-CEM,> 100 µM
same,CC50,Vero,> 100 µM
same,CC50,HepG2,> 100 µM
Cc1cn([C@H]2C[C@H](N=[N+]=[N-])[C@@H](CO)O2)c(=O)[nH]c1=O [ZIDOVUDINE],pEC50,[1],8.43
same,EC90,[1],0.047 µM
same,pEC50,Hepatitis B virus,< 5.00
same,EC90,Hepatitis B virus,> 10 µM
same,CC50,[2],> 100 µM
same,CC50,CCRF-CEM,14 µM
same,CC50,Vero,56 µM
same,CC50,HepG2,> 100 µM
CCCCCCCCCCCCCC(=O)Nc1nc(N)nc2c1ncn2[C@H]1CO[C@@H](CO)O1,pEC50,[1],5.19
same,EC90,[1],27 µM
same,pEC50,Hepatitis B virus,< 5.00
same,EC90,Hepatitis B virus,> 10 µM
same,CC50,PBMC,> 100 µM
same,CC50,CCRF-CEM,4.6 µM
same,CC50,Vero,7.7 µM
same,CC50,HepG2,56 µM
CCCC(=O)Nc1nc(N)nc2c1ncn2[C@H]1CO[C@@H](CO)O1,pEC50,[1],5.04
same,EC90,[1],38 µM
same,pEC50,Hepatitis B virus,< 5.00
same,EC90,Hepatitis B virus,> 10 µM
same,CC50,PBMC,> 100 µM
same,CC50,CCRF-CEM,> 100 µM
same,CC50,Vero,> 100 µM
same,CC50,HepG2,> 100 µM
CCCCCC(=O)Nc1nc(N)nc2c1ncn2[C@H]1CO[C@@H](CO)O1,pEC50,[1],4.47
same,EC90,[1],> 100 µM
same,pEC50,Hepatitis B virus,< 5.00
same,EC90,Hepatitis B virus,> 10 µM
same,CC50,PBMC,> 100 µM
same,CC50,CCRF-CEM,> 100 µM
same,CC50,Vero,> 100 µM
same,CC50,HepG2,> 100 µM
CCCCCCCCCCCC(=O)Nc1nc(N)nc2c1ncn2[C@H]1CO[C@@H](CO)O1,pEC50,[1],5.44
same,EC90,[1],18 µM
same,pEC50,Hepatitis B virus,< 5.00
same,EC90,Hepatitis B virus,> 10 µM
same,CC50,PBMC,60 µM
same,CC50,CCRF-CEM,13 µM
same,CC50,Vero,53 µM
same,CC50,HepG2,> 100 µM
CCCCCCCC(=O)Nc1nc(N)nc2c1ncn2[C@H]1CO[C@@H](CO)O1,pEC50,[1],4.68
same,EC90,[1],56 µM
same,pEC50,Hepatitis B virus,< 5.00
same,EC90,Hepatitis B virus,> 10 µM
same,CC50,PBMC,> 100 µM
same,CC50,CCRF-CEM,> 100 µM
same,CC50,Vero,> 100 µM
same,CC50,HepG2,> 100 µM
CCCCCCCCCCCCCCCC(=O)Nc1nc(N)nc2c1ncn2[C@H]1CO[C@@H](CO)O1,pEC50,[1],5.92
same,EC90,[1],6 µM
same,pEC50,Hepatitis B virus,< 5.00
same,EC90,Hepatitis B virus,> 10 µM
same,CC50,PBMC,> 100 µM
same,CC50,CCRF-CEM,> 100 µM
same,CC50,Vero,90 µM
same,CC50,HepG2,> 100 µM
CCCCCCCC/C=C\CCCCCCCC(=O)Nc1nc(N)nc2c1ncn2[C@H]1CO[C@@H](CO)O1,pEC50,[1],5.46
same,EC90,[1],13 µM
same,pEC50,Hepatitis B virus,< 5.00
same,EC90,Hepatitis B virus,> 10 µM
same,CC50,[2],76 µM
same,CC50,CCRF-CEM,13 µM
same,CC50,[3],19 µM
same,CC50,HepG2,11 µM
CCCCCCCCCC(=O)Nc1nc(N)nc2c1ncn2[C@H]1CO[C@@H](CO)O1,pEC50,[1],4.59
same,EC90,[1],65 µM
same,pEC50,Hepatitis B virus,< 5.00
same,EC90,Hepatitis B virus,> 10 µM
same,CC50,PBMC,> 100 µM
same,CC50,CCRF-CEM,65 µM
same,CC50,Vero,> 100 µM
same,CC50,HepG2,> 100 µM
CC(=O)Nc1nc(N)nc2c1ncn2[C@H]1CO[C@@H](CO)O1,pEC50,[1],6.25
same,EC90,[1],12 µM
same,pEC50,Hepatitis B virus,< 5.00
same,EC90,Hepatitis B virus,> 10 µM
same,CC50,PBMC,> 100 µM
same,CC50,CCRF-CEM,> 100 µM
same,CC50,Vero,> 100 µM
same,CC50,HepG2,> 100 µM
